Measured values reported in ChEMBL document CHEMBL3414540, “Synthesis, crystal structure and effect of indeno[1,2-b]indole derivatives on prostate cancer in vitro. Potential effect against MMP-9” (Eur J Med Chem, 2015).
Values after ≈ are worked out from the molar mass of the structure shown. Active and inactive are the calls of the source. The rule behind the calls is not given here.

Tests used:
[1] = (§1) Cytotoxicity against rat MAT-LyLu cells after 72 hrs by XTT assay; assay type: functional, cell-based; settings: MAT-Ly-Lu
In short: (§2)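 Compounds in DMSO (5-100 µg/ml, final DMSO <0.2%) were added for 72 h. XTT was then added (4 h, 37°C) and formazan read at 492 nm. IC50 is the 50% viability drop versus vehicle. Three experiments, five wells each, mean ± SEM.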

[2] = system: LNCaP; assay: Cytotoxicity against human LNCAP cells after 72 hrs by XTT assay; assay type: functional, cell-based; in short: as §2
[3] = (§3) Cytotoxicity against human PC3 cells after 72 hrs by XTT assay; assay type: functional, cell-based; settings: PC-3, 72 h; in short: as §2
[4] = system: MAT-Ly-Lu; assay: as §1; assay type: functional, cell-based; in short: as §2
[5] = system: PC-3; assay: as §3; assay type: functional, cell-based; in short: as §2
[6] = system: LNCaP; assay: Inhibition of cell invasion of human LNCAP cells pre-treated at cytotoxic IC50 level followed by further 18 hrs incubation by matrigel coated Boyden chamber assay; assay type: functional, cell-based
In short: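 LNCaP cells (1×10^5 cells/ml) were pretreated for 24 h, then seeded in serum-free medium onto a Matrigel-coated […] membrane over medium with 20% FBS (18 h, 37°C). Invaded cells were stained with calcein (4 µg/ml in HBSS, 1 h) and fluorescence read at 485/530 nm. Inhibition is relative to vehicle. Three independent experiments, mean ± SEM.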

[7] = system: LNCaP; assay: Inhibition of clonogenic potential of human LNCAP cells grown on semi-soft agar medium assessed as relative colony size ratio at cytotoxic IC50 level incubated for 2 weeks post dose by crystal violet staining based light microscopy (reference value: 1 +/- 0.3); assay type: functional
In short: (§4)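 Cells (1×10^5) in RPMI with 20% FBS and 0.3% Noble agar were layered over a 0.6% agar/RPMI base, held 15 min at room temperature, then incubated 24 h at 37°C. Compound in 1 mL medium was added the next day. After 2 weeks, cells were stained with 0.01% crystal violet (18 h, 37°C). Colony number and relative size were scored by light microscopy against vehicle. Three independent experiments, mean ± SEM.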

[8] = Inhibition of clonogenic potential of human PC3 cells grown on semi-soft agar medium assessed as relative colony size ratio at cytotoxic IC50 level incubated for 2 weeks post dose by crystal violet staining based light microscopy (reference value: 1 +/- 0.3); assay type: functional, PC-3; in short: as §4
[9] = system: LNCaP; assay: Inhibition of clonogenic potential of human LNCAP cells grown on semi-soft agar medium assessed as colony formation at cytotoxic IC50 level incubated for 2 weeks post dose by crystal violet staining based light microscopy relative to control; assay type: functional; design: scale not given: the % may be the effect or the level left; in short: as §4
[10] = biological target: Matrix metalloproteinase-9 (Homo sapiens) (UniProt P14780); assay: Inhibition of MMP9 in human PC3 cells assessed as reduction in MMP-mediated gelatinolytic activity at cytotoxic IC50 level incubated for 24 hrs by zymography; assay type: cell-based; settings: PC-3
In short: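 PC-3 cells at 80% confluence were washed with PBS and treated in serum-free medium (24 h, 37°C). Conditioned medium was mixed 0.75:0.25 with sample buffer lacking mercaptoethanol and run on 10% SDS gels copolymerized with gelatin (1 mg/mL). MMP-9 lysis zones were quantified as % activity relative to vehicle. Three experiments, mean ± SEM.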

[11] = Inhibition of clonogenic potential of rat MAT-LyLu cells grown on semi-soft agar medium assessed as colony formation at cytotoxic IC50 level incubated for 2 weeks post dose by crystal violet staining based light microscopy relative to control; assay type: functional, MAT-Ly-Lu; design: scale not given: the % may be the effect or the level left; in short: as §4
[12] = system: PC-3; assay: Inhibition of EGF-induced cell migration of human PC3 cells at cytotoxic IC50 level incubated for 24 hrs in presence of EGF by light microscopy based wound healing assay; assay type: functional
In short: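 PC-3 cells (8×10^4 per well) were grown to confluence (48 h, 37°C) and the monolayer scratched with a pipette tip. After a PBS wash, compound in fresh medium was added with […] (1 pg/ml) for 24 h. Wound area was imaged at 0 and 24 h and expressed as % closure of the original wound. Three independent experiments, mean ± SEM.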

[13] = Inhibition of clonogenic potential of rat MAT-LyLu cells grown on semi-soft agar medium assessed as relative colony size ratio at cytotoxic IC50 level incubated for 2 weeks post dose by crystal violet staining based light microscopy (reference value: 1 +/- 0.05); assay type: functional, MAT-Ly-Lu; in short: as §4
[14] = Inhibition of clonogenic potential of human PC3 cells grown on semi-soft agar medium assessed as colony formation at cytotoxic IC50 level incubated for 2 weeks post dose by crystal violet staining based light microscopy relative to control; assay type: functional, PC-3; design: scale not given: the % may be the effect or the level left; in short: as §4

Chain of Matrix metalloproteinase-9 (Homo sapiens) (P14780 whole entry): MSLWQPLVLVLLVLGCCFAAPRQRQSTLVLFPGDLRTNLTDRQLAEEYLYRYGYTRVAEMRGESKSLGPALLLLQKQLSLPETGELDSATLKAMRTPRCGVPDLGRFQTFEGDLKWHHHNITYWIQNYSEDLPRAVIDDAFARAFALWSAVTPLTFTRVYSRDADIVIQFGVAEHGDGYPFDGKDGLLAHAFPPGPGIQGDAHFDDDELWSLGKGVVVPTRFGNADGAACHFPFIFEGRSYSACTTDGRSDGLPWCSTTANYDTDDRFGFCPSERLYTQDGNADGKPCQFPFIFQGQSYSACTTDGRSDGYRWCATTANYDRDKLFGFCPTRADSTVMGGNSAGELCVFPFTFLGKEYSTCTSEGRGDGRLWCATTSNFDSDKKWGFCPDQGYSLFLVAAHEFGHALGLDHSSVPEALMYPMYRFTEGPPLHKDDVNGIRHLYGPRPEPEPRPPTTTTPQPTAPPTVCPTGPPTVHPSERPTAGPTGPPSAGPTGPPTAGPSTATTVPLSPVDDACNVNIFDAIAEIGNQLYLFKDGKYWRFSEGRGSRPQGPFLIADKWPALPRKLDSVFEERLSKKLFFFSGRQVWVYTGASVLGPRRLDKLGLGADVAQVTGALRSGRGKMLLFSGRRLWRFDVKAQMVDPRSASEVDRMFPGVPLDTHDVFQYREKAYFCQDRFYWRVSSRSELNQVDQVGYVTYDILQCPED

SMILES | IC50 [1] | IC50 [2] | IC50 [3] | also measured
Cc1ccc(N2C3=C(C(=O)CCC3)[C@]3(O)C(=O)c4ccccc4[C@]23O)cc1C (racemic) | > 100 µg/mL | > 100 µg/mL | > 100 µg/mL | 
COc1cc(N2C3=C(C(=O)CCC3)[C@]3(O)C(=O)c4ccccc4[C@]23O)cc(OC)c1OC (racemic) | > 100 µg/mL | > 100 µg/mL | > 100 µg/mL | 
Cc1ccc(C)c(N2C3=C(C(=O)CC(C)(C)C3)[C@]3(O)C(=O)c4ccccc4[C@]23O)c1 (racemic) | > 100 µg/mL | > 100 µg/mL | > 100 µg/mL | 
COc1ccc(N2C3=C(C(=O)CC(C)(C)C3)[C@]3(O)C(=O)c4ccccc4[C@]23O)c(OC)c1 (racemic) | > 100 µg/mL | > 100 µg/mL | > 100 µg/mL | 
COc1cccc(N2C3=C(C(=O)CC(C)(C)C3)[C@]3(O)C(=O)c4ccccc4[C@]23O)c1 (racemic) | > 100 µg/mL | > 100 µg/mL | > 100 µg/mL | 
O=C1CCCC2=C1[C@]1(O)C(=O)c3ccccc3[C@]1(O)N2c1ccc(Cl)cc1 (racemic) | > 100 µg/mL | 79.2 µg/mL (≈ 207 µM) | 67.9 µg/mL (≈ 178 µM) | inhibition [4]: Dose-dependent effect; inhibition [2]: Dose-dependent effect; inhibition [5]: Dose-dependent effect
O=C1CCCC2=C1[C@]1(O)C(=O)c3ccccc3[C@]1(O)N2c1ccc(Cl)c(Cl)c1 (racemic) | 75.2 µg/mL (≈ 181 µM) | 53.9 µg/mL (≈ 130 µM) | 47.8 µg/mL (≈ 115 µM) | inhibition [4]: Dose-dependent effect; inhibition [2]: Dose-dependent effect; inhibition [5]: Dose-dependent effect
Cc1ccc(N2C3=C(C(=O)CC(C)(C)C3)[C@]3(O)C(=O)c4ccccc4[C@]23O)c(C)c1 (racemic) | > 100 µg/mL | > 100 µg/mL | > 100 µg/mL | 
Cc1ccc(N2C3=C(C(=O)CCC3)[C@]3(O)C(=O)c4ccccc4[C@]23O)cc1 (racemic) | > 100 µg/mL | > 100 µg/mL | > 100 µg/mL | 
Cc1cccc(N2C3=C(C(=O)CC(C)(C)C3)[C@]3(O)C(=O)c4ccccc4[C@]23O)c1 (racemic) | > 100 µg/mL | > 100 µg/mL | > 100 µg/mL | 
COc1ccc(OC)c(N2C3=C(C(=O)CCC3)[C@]3(O)C(=O)c4ccccc4[C@]23O)c1 | > 100 µg/mL | > 100 µg/mL | > 100 µg/mL | 
Cc1ccc(N2C3=C(C(=O)CC(C)(C)C3)[C@]3(O)C(=O)c4ccccc4[C@]23O)cc1C (racemic) | > 100 µg/mL | > 100 µg/mL | > 100 µg/mL | 
CC1(C)CC(=O)C2=C(C1)N(c1ccc(Cl)c(Cl)c1)[C@@]1(O)c3ccccc3C(=O)[C@@]21O (racemic) | 5.96 µg/mL (≈ 13.4 µM) | 9.57 µg/mL (≈ 21.5 µM) | 10.7 µg/mL (≈ 24.1 µM) | inhibition [6]: Active; Ratio [7]: 0; inhibition [4]: Dose-dependent effect; Ratio [8]: 0; Activity [9]: 0%; inhibition [2]: Dose-dependent effect; inhibition [10]: Active; inhibition [5]: Dose-dependent effect; Activity [11]: 6.35%; inhibition [12]: Active; Ratio [13]: 0.16; Activity [14]: 0%
Cc1ccc(N2C3=C(C(=O)CCC3)[C@]3(O)C(=O)c4ccccc4[C@]23O)c(C)c1 (racemic) | > 100 µg/mL | > 100 µg/mL | > 100 µg/mL | 
COc1ccccc1N1C2=C(C(=O)CCC2)[C@]2(O)C(=O)c3ccccc3[C@]12O (racemic) | > 100 µg/mL | > 100 µg/mL | > 100 µg/mL | 
COc1cc(N2C3=C(C(=O)CC(C)(C)C3)[C@]3(O)C(=O)c4ccccc4[C@]23O)cc(OC)c1OC (racemic) | > 100 µg/mL | > 100 µg/mL | > 100 µg/mL | 
Cc1cc(C)cc(N2C3=C(C(=O)CC(C)(C)C3)[C@]3(O)C(=O)c4ccccc4[C@]23O)c1 (racemic) | > 100 µg/mL | > 100 µg/mL | > 100 µg/mL | 
COc1ccc(N2C3=C(C(=O)CC(C)(C)C3)[C@]3(O)C(=O)c4ccccc4[C@]23O)cc1 (racemic) | > 100 µg/mL | > 100 µg/mL | > 100 µg/mL | 

SMILES | IC50 [1] | IC50 [2] | IC50 [3] | also measured
COc1ccc(N2C3=C(C(=O)CCC3)[C@]3(O)C(=O)c4ccccc4[C@]23O)c(OC)c1 (racemic) | > 100 µg/mL | > 100 µg/mL | > 100 µg/mL | 
COc1ccc(N2C3=C(C(=O)CCC3)[C@]3(O)C(=O)c4ccccc4[C@]23O)cc1OC (racemic) | > 100 µg/mL | > 100 µg/mL | > 100 µg/mL | 
COc1ccc(N2C3=C(C(=O)CCC3)[C@]3(O)C(=O)c4ccccc4[C@]23O)cc1 (racemic) | > 100 µg/mL | > 100 µg/mL | > 100 µg/mL | 
COc1ccc(N2C3=C(C(=O)CC(C)(C)C3)[C@]3(O)C(=O)c4ccccc4[C@]23O)cc1OC (racemic) | > 100 µg/mL | > 100 µg/mL | > 100 µg/mL | 
Cc1ccccc1N1C2=C(C(=O)CCC2)[C@]2(O)C(=O)c3ccccc3[C@]12O (racemic) | > 100 µg/mL | > 100 µg/mL | > 100 µg/mL | 
O=C1CCCC2=C1[C@]1(O)C(=O)c3ccccc3[C@]1(O)N2c1ccc(Br)cc1 (racemic) | > 100 µg/mL | > 100 µg/mL | > 100 µg/mL | 
COc1ccccc1N1C2=C(C(=O)CC(C)(C)C2)[C@]2(O)C(=O)c3ccccc3[C@]12O (racemic) | > 100 µg/mL | > 100 µg/mL | > 100 µg/mL | 
Cc1ccc(C)c(N2C3=C(C(=O)CCC3)[C@]3(O)C(=O)c4ccccc4[C@]23O)c1 (racemic) | > 100 µg/mL | > 100 µg/mL | > 100 µg/mL | 
Cc1ccccc1N1C2=C(C(=O)CC(C)(C)C2)[C@]2(O)C(=O)c3ccccc3[C@]12O (racemic) | > 100 µg/mL | > 100 µg/mL | > 100 µg/mL | 
CC1(C)CC(=O)C2=C(C1)N(c1ccc(Cl)cc1)[C@@]1(O)c3ccccc3C(=O)[C@@]21O (racemic) | > 100 µg/mL | 66.2 µg/mL (≈ 162 µM) | 76.6 µg/mL (≈ 187 µM) | inhibition [4]: Dose-dependent effect; inhibition [2]: Dose-dependent effect; inhibition [5]: Dose-dependent effect
COc1cccc(N2C3=C(C(=O)CCC3)[C@]3(O)C(=O)c4ccccc4[C@]23O)c1 (racemic) | > 100 µg/mL | > 100 µg/mL | > 100 µg/mL | 
Cc1cc(C)cc(N2C3=C(C(=O)CCC3)[C@]3(O)C(=O)c4ccccc4[C@]23O)c1 (racemic) | > 100 µg/mL | > 100 µg/mL | > 100 µg/mL | 
Cc1cc(N)c2ccccc2[n+]1CCCCCCCCCC[n+]1c(C)cc(N)c2ccccc21 [DEQUALINIUM] | 10.3 µg/mL | 4.94 µg/mL | 24.6 µg/mL | inhibition [4]: Dose-dependent effect; inhibition [2]: Dose-dependent effect; inhibition [5]: Dose-dependent effect
COc1ccc(OC)c(N2C3=C(C(=O)CC(C)(C)C3)[C@]3(O)C(=O)c4ccccc4[C@]23O)c1 (racemic) | > 100 µg/mL | > 100 µg/mL | > 100 µg/mL | 
Cc1ccc(N2C3=C(C(=O)CC(C)(C)C3)[C@]3(O)C(=O)c4ccccc4[C@]23O)cc1 (racemic) | > 100 µg/mL | > 100 µg/mL | > 100 µg/mL | 
CC1(C)CC(=O)C2=C(C1)N(c1ccc(Br)cc1)[C@@]1(O)c3ccccc3C(=O)[C@@]21O (racemic) | > 100 µg/mL | > 100 µg/mL | > 100 µg/mL | 
Cc1cccc(N2C3=C(C(=O)CCC3)[C@]3(O)C(=O)c4ccccc4[C@]23O)c1 (racemic) | > 100 µg/mL | > 100 µg/mL | > 100 µg/mL | 
